ChEMBL document CHEMBL1909500, “Synthesis and in vitro anticancer activity of 6,7-methylenedioxy (or 5-hydroxy-6-methoxy)-2-(substituted selenophenyl)quinolin-4-one analogs” (Eur J Med Chem, 2011)
Activity calls are given as the source filed them. The rule behind the calls is not given here.

Legend:
NCI-H226 = experiment: Anticancer activity against human NCI-H226 cells after 48 hrs by MTT assay; format: functional; conditions: NCI-H226, 48 h
NCI-H522 = experiment: Anticancer activity against human NCI-H522 cells after 48 hrs by MTT assay; format: functional; conditions: NCI-H522, 48 h
SF-268 = experiment: Anticancer activity against human SF268 cells after 48 hrs by MTT assay; format: functional; conditions: SF-268, 48 h
LOX IMVI = experiment: Anticancer activity against human LOXIMVI cells after 48 hrs by MTT assay; format: functional
Malme-3M = experiment: Anticancer activity against human MALME-3M cells after 48 hrs by MTT assay; format: functional
SK-MEL-5 = experiment: Anticancer activity against human SK-MEL-5 cells after 48 hrs by MTT assay; format: functional; conditions: SK-MEL-5, 48 h
OVCAR-3 = experiment: Anticancer activity against human OVCAR3 cells after 48 hrs by MTT assay; format: functional; conditions: OVCAR-3, 48 h
OVCAR-5 = experiment: Anticancer activity against human OVCAR5 cells after 48 hrs by MTT assay; format: functional; conditions: OVCAR-5, 48 h
OVCAR-8 = experiment: Anticancer activity against human OVCAR8 cells after 48 hrs by MTT assay; format: functional; conditions: OVCAR-8, 48 h
ACHN = experiment: Anticancer activity against human ACHN cells after 48 hrs by MTT assay; format: functional
T47D = experiment: Anticancer activity against human T47D cells after 48 hrs by MTT assay; format: functional
HL-60 [1] = experiment: Induction of apoptosis in human HL60 cells assessed as cell shrinkage at 1 uM after 24 hrs; format: functional, cell-based
In short: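 HL-60 cells were exposed to 1 μM for 24 h. Apoptotic morphology, scored as cell shrinkage and apoptotic bodies, was examined by microscopy at 200×.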

HL-60 [2] = experiment: Cell cycle arrest in human HL60 assessed as cell accumulation in Sub-G1 phase at 1 uM after 24 hrs by propidium iodide staining-based flow cytometric analysis; format: functional
In short: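 HL-60 cells were preincubated for 3 h with or without the pan-caspase inhibitor z-VAD-fmk, then co-exposed to compound at 1 μM for 24 h. Cells were washed in PBS and fixed overnight in ice-cold 70% ethanol at −20 °C. They were stained for 30 min in the dark with propidium iodide 4 μg/mL, 0.1 mg/ml RNase and 1% Triton X-100. DNA content was read on a FACScan flow cytometer.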

[3] = read-out: pLC50 (the source's name) (converted)

## Cc1ccc(-c2cc(=O)c3cc4c(cc3[nH]2)OCO4)[se]1
NCI-H226
  GI50: 0.389 µM
NCI-H226; [3]
  CC50: > 100 µM
NCI-H226; read-out: pTGI
  TGI: > 100 µM
NCI-H522
  GI50: 0.288 µM
NCI-H522; [3]
  CC50: > 100 µM
NCI-H522; read-out: pTGI (converted)
  TGI: 0.537 µM
SF-268
  GI50: 0.513 µM
SF-268; [3]
  CC50: > 100 µM
SF-268; read-out: pTGI
  TGI: > 100 µM
LOX IMVI
  GI50: 0.646 µM
LOX IMVI; [3]
  CC50: > 100 µM
LOX IMVI; read-out: pTGI
  TGI: > 100 µM
Malme-3M
  GI50: 0.427 µM
Malme-3M; [3]
  CC50: > 100 µM
Malme-3M; read-out: pTGI
  TGI: > 100 µM
SK-MEL-5
  GI50: 0.309 µM
OVCAR-3
  GI50: 0.24 µM
OVCAR-3; read-out: pTGI (converted)
  TGI: 0.457 µM
OVCAR-5
  GI50: 1.7 µM
OVCAR-5; [3]
  CC50: > 100 µM
OVCAR-5; read-out: pTGI
  TGI: > 100 µM
OVCAR-8
  GI50: 0.339 µM
OVCAR-8; [3]
  CC50: > 100 µM
OVCAR-8; read-out: pTGI
  TGI: > 100 µM
ACHN
  GI50: 0.759 µM
ACHN; [3]
  CC50: > 100 µM
ACHN; read-out: pTGI
  TGI: > 100 µM
T47D
  GI50: 0.871 µM
T47D; [3]
  CC50: > 100 µM
T47D; read-out: pTGI
  TGI: > 100 µM
HL-60 [1]
  Activity: Active
HL-60 [2]
  Activity: 21%
